Source: ChEMBL document CHEMBL4130487, “A pentanoic acid derivative targeting matrix metalloproteinase-2 (MMP-2) induces apoptosis in a chronic myeloid leukemia cell line” (Eur J Med Chem, 2017)
Activity calls are given as the source filed them. The rule behind the calls is not given here.

What was measured:
K562 [1] = experiment: Induction of apoptosis in human K562 cells assessed as late apoptotic cells at 2.5 uM after 48 hrs by Annexin V-FITC/propidium iodide staining based flow cytometry (reference value: 0.3%); format: functional
K562 [2] = experiment: Cell cycle arrest in human K562 cells assessed as accumulation at sub-G1 phase at 2.5 uM after 24 hrs by propidium iodide staining based flow cytometry (reference value: 1%)
K562 [3] = experiment: Induction of apoptosis in human K562 cells assessed as early apoptotic cells at 10 uM after 48 hrs by Annexin V-FITC/propidium iodide staining based flow cytometry (reference value: 9.6%); format: functional
K562 [4] = experiment: Cell cycle arrest in human K562 cells assessed as accumulation at G2/M-phase at 5 uM after 48 hrs by propidium iodide staining based flow cytometry (reference value: 35.3%); format: functional
Interstitial collagenase = molecular target: T1, Interstitial collagenase (Homo sapiens, UniProt P03956); experiment: Inhibition of recombinant human MMP1 (Phe100 to Gln268 residues) using Ac-Pro-Leu-Gly-S-Leu-Leu-Gly-OEt as substrate after 1 hr measured at 1 min time interval for 30 mins by microplate photometric method
T1 sequence (P03956 whole entry): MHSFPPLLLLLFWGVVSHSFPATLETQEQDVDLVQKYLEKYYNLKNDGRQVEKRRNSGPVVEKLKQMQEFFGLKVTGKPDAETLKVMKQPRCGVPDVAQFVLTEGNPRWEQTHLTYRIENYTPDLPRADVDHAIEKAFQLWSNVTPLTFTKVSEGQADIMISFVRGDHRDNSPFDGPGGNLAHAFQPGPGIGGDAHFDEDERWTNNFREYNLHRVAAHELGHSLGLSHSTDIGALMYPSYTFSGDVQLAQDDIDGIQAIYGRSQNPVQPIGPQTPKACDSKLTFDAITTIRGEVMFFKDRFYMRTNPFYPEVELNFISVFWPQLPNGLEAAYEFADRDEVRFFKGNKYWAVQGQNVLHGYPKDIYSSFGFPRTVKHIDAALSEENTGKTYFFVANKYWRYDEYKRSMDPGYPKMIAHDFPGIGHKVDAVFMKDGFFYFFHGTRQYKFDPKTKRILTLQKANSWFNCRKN
Outline: (§1)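 Commercial MMP kits; compound preincubated with enzyme before chromogenic substrate was added. Reactions at 37 °C for 1 h, with at least six inhibitor concentrations in triplicate. Absorbance at 410 nm read every 1 min for 30 min. NNGH used as reference inhibitor. IC50 taken from semi-logarithmic dose-response plots.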

K562 [5] = experiment: Induction of apoptosis in human K562 cells assessed as necrotic cells at 5 uM after 48 hrs by Annexin V-FITC/propidium iodide staining based flow cytometry (reference value: 0%); format: functional
MDA-MB-231 = experiment: Cytotoxicity against human MDA-MB-231 cells assessed as reduction in cell viability after 48 hrs by MTT assay; format: functional, cell-based; conditions: MDA-MB-231, 48 h
Outline: (§2)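 A549, MDA-MB-231, K562, U937 and PBMC (PBMC from healthy donors) seeded at 1×10^3 cells/well and left 24 h, then exposed to compounds for 48 h at 37 °C, 5% CO2. Adherent lines were grown in DMEM, the others in RPMI-1640 with 10% heat-inactivated FBS. MTT read-out; viability expressed as % of untreated control. IC50 taken as the concentration giving 50% viability loss.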

K562 [6] = experiment: Cell cycle arrest in human K562 cells assessed as accumulation at G1-phase at 2.5 uM after 24 hrs by propidium iodide staining based flow cytometry (reference value: 27.5%)
K562 [7] = experiment: Anti-invasive activity against human K562 cells after 24 hrs by CyQuantGR dye based fluorimetric QCM EC matrix assay; format: functional, cell-based
Outline: (§3)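 K562 cells (1X10^6 cells/ml) starved overnight in FBS-free medium, then placed in inserts in FBS-free medium with 5% BSA, with 5% FBS medium below as chemoattractant. Treated at 2.5, 5 and 10 μM in triplicate for 24 h alongside an untreated control. Invaded cells were detached, stained with CyQuantGR and read by fluorescence (ex 480/em 520 nm). Results given as % of control, mean ± SD.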

K562 [8] = experiment: Induction of apoptosis in human K562 cells assessed as live cells at 2.5 uM after 48 hrs by Annexin V-FITC/propidium iodide staining based flow cytometry (reference value: 90.1%); format: functional
K562 [9] = experiment: Induction of apoptosis in human K562 cells assessed as necrotic cells at 2.5 uM after 48 hrs by Annexin V-FITC/propidium iodide staining based flow cytometry (reference value: 0%); format: functional
K562 [10] = experiment: Downregulation of MMP2 protein expression in human K562 cells assessed as MMP2 positive population at 10 uM after 48 hrs by FITC staining based flow cytometry (reference value: 98.4%)
K562 [11] = experiment: Cell cycle arrest in human K562 cells assessed as accumulation at sub-G1 phase at 5 uM after 24 hrs by propidium iodide staining based flow cytometry (reference value: 1%)
K562 [12] = experiment: Cell cycle arrest in human K562 cells assessed as accumulation at G1/S-phase at 5 uM after 48 hrs by propidium iodide staining based flow cytometry (reference value: 21.8%); format: functional
K562 [13] = experiment: Cell cycle arrest in human K562 cells assessed as accumulation at G1/S-phase at 2.5 uM after 24 hrs by propidium iodide staining based flow cytometry (reference value: 21.8%)
K562 [14] = experiment: Induction of apoptosis in human K562 cells assessed as DNA nick generation after 48 hrs by DAPI staining based fluorescence microscopic method
K562 [15] = experiment: Induction of apoptosis in human K562 cells assessed as necrotic cells at 10 uM after 48 hrs by Annexin V-FITC/propidium iodide staining based flow cytometry (reference value: 0%); format: functional
U-937 = experiment: Cytotoxicity against human U937 cells assessed as reduction in cell viability after 48 hrs by MTT assay; format: functional, cell-based; conditions: U-937, 48 h; outline: as §2
K562 [16] = experiment: Downregulation of MMP2 protein expression in human K562 cells assessed as MMP2 positive population at 5 uM after 48 hrs by FITC staining based flow cytometry (reference value: 98.4%)
K562 [17] = experiment: Anti-invasive activity against human K562 cells at 5 uM after 24 hrs by CyQuantGR dye based fluorimetric QCM EC matrix assay relative to control; format: functional; conditions: K562, 24 h; outline: as §3
[18] = molecular target: Matrix metalloproteinase-14 (Homo sapiens, UniProt P50281); experiment: Inhibition of recombinant human MMP14 (Tyr112 to Arg298 residues) expressed in Escherichia coli using Ac-Pro-Leu-Gly-S-Leu-Leu-Gly-OEt as substrate after 1 hr measured at 1 min time interval for 30 mins by microplate photometric method; outline: as §1
K562 [19] = experiment: Induction of apoptosis in human K562 cells assessed as late apoptotic cells at 10 uM after 48 hrs by Annexin V-FITC/propidium iodide staining based flow cytometry (reference value: 0.3%); format: functional

IC50 (Interstitial collagenase): > 500 µM
IC50 [18]: 436 µM
SMILES: CCCCCNC(=O)CC[C@H](NS(=O)(=O)c1ccc([N+](=O)[O-])cc1)C(=O)O
Activity (K562 [1]): 11.6%
Activity (K562 [2]): 1.4%
Activity (K562 [3]): 15.4%
Activity (K562 [4]): 32.2%
Activity (K562 [5]): 0.1%
IC50 (MDA-MB-231): 162 µM
Activity (K562 [6]): 30.7%
Activity (K562 [7]): Dose-dependent effect
Activity (K562 [8]): 73.5%
Activity (K562 [9]): 0.5%
Activity (K562 [10]): 15.6%
Activity (K562 [11]): 2.4%
Activity (K562 [12]): 19.6%
Activity (K562 [13]): 20%
Activity (K562 [14]): Active
Activity (K562 [15]): 0.4%
IC50 (U-937): 32.1 µM
Activity (K562 [16]): 18.9%
inhibition at 5 µM (K562 [17]): 14.2%
Activity (K562 [19]): 10.3%
